pEC50: −log10 of the molar value.
How the values were obtained:
[1] = system: Human immunodeficiency virus 1; assay: Fold resistance, ratio of EC50 for HIV1 RES056 harboring reverse transcriptase K103N/Y181C RT mutant to EC50 for wild type HIV1 3B; assay type: functional
Outline: (§1)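 MT-4 cells at 6 × 10⁵ cells/mL were infected with the double mutant HIV-1 RES056 (K103N+Y181C), with serial fivefold compound dilutions. After 5 days, viability was read by MTT at 540 and 690 nm, using the median OD of three wells. EC50 is 50% protection against virus-induced cytotoxicity, and CC50 is a 50% drop in OD540 of mock-infected cells. Fold resistance is the RES056 EC50 divided by the IIIB EC50.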

[2] = system: Human immunodeficiency virus 2; assay: Antiviral activity against HIV2 ROD infected in human MT4 cells assessed as inhibition of virus-induced cytopathic effect after 5 days by MTT assay; assay type: functional, organism-based; conditions: Human immunodeficiency virus 2, ISOLATE ROD, MT4, 120 h
Outline: (§2)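 MT-4 cells spun 5 min at 1000 rpm, resuspended at 6 × 10⁵ cells/mL, then infected with HIV-1 IIIB or HIV-2 ROD at 100–300 CCID50. Test compounds were added as serial fivefold dilutions. After 5 days, viability was read by MTT reduction at 540 and 690 nm, using the median OD of three wells. EC50 is the concentration giving 50% protection against virus-induced cytotoxicity.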

[3] = system: Human immunodeficiency virus 1; assay: Antiviral activity against HIV1 RES056 harboring reverse transcriptase K103N/Y181C mutant infected in human MT4 cells assessed as inhibition of virus-induced cytopathic effect after 5 days by MTT assay; assay type: functional, organism-based; conditions: Human immunodeficiency virus 1, RES056, MT4, 120 h; outline: as §1
[4] = Selectivity index, ratio of CC50 for human MT4 cells to EC50 for wild type HIV1 3B; assay type: toxicity, cell-based; conditions: read-out: Ratio CC50/EC50
Outline: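 HIV-1 IIIB stock at 100–300 CCID50 was added to MT-4 cells at 6 × 10⁵ cells/mL, with serial fivefold compound dilutions and mock-infected wells run in parallel. Viability was read by MTT at 540 and 690 nm after 5 days, using the median OD of three wells. EC50 is 50% protection from HIV-induced cytotoxicity, and CC50 is a 50% reduction of mock-infected OD540. SI is CC50/EC50.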

[5] = system: Human immunodeficiency virus 1; assay: Antiviral activity against HIV1 3B infected in human MT4 cells assessed as inhibition of virus-induced cytopathic effect after 5 days by MTT assay; assay type: functional, organism-based; conditions: Human immunodeficiency virus 1, 3B, MT4, 120 h; outline: as §2
[6] = Cytotoxicity against human MT4 cells after 5 days by MTT assay; assay type: cell-based
Outline: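 MT-4 cells at 6 × 10⁵ cells/mL were mock-infected with culture medium and exposed to serial fivefold dilutions of compound. After 5 days, viability was measured by MTT reduction at 540 and 690 nm, using the median OD of three wells. CC50 is the concentration reducing OD540 of the mock-infected control by 50%.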

[7] = Selectivity index, ratio of CC50 for human MT4 cells to EC50 for HIV1 RES056 harboring reverse transcriptase K103N/Y181C RT mutant; assay type: toxicity, cell-based; conditions: read-out: Ratio CC50/EC50

Cc1cc(C)c(Nc2nc(N)nc(NC3CCN(Cc4ccccc4)CC3)n2)c(C)c1
Ratio EC50 [1]: 481.3 | pEC50 [2]: < 4.63 | pEC50 [3]: 5.31 | selectivity ratio [4]: 2300 | pEC50 [5]: 7.99 | CC50 at 120 h [6]: 23.6 µM | selectivity ratio [7]: 5

O=C1Nc2ccc(Cl)cc2[C@@](C#CC2CC2)(C(F)(F)F)O1 [EFAVIRENZ]
Ratio EC50 [1]: 83.6 | pEC50 [3]: 6.26 | selectivity ratio [4]: > 964 | pEC50 [5]: 8.18 | CC50 at 120 h [6]: > 6.34 µM | selectivity ratio [7]: > 12

CNc1nc(Nc2c(C)cc(C)cc2C)nc(NC2CCN(Cc3ccc(C(N)=O)cc3)CC2)n1
Ratio EC50 [1]: 121.6 | pEC50 [2]: < 4.56 | pEC50 [3]: 6.25 | selectivity ratio [4]: 5940 | pEC50 [5]: 8.34 | CC50 at 120 h [6]: 27.4 µM | selectivity ratio [7]: 49

Cc1cc(C)c(Nc2nc(N)nc(NC3CCN(Cc4ccc([N+](=O)[O-])cc4)CC3)n2)c(C)c1
Ratio EC50 [1]: >439.1 | pEC50 [2]: < 5.46 | pEC50 [3]: < 5.46 | selectivity ratio [4]: 439 | pEC50 [5]: 8.10 | CC50 at 120 h [6]: 3.46 µM | selectivity ratio [7]: < 1

Cc1cc(C)c(Nc2nc(N)nc(NC3CCN(Cc4ccc(C(N)=O)cc4)CC3)n2)c(C)c1
Ratio EC50 [1]: 162.8 | pEC50 [2]: < 4.13 | pEC50 [3]: 5.48 | selectivity ratio [4]: 3640 | pEC50 [5]: 7.69 | CC50 at 120 h [6]: 74.4 µM | selectivity ratio [7]: 22

CNc1nc(Nc2c(C)cc(C)cc2C)nc(NC2CCN(Cc3ccc(S(N)(=O)=O)cc3)CC2)n1
Ratio EC50 [1]: 72.7 | pEC50 [2]: < 4.83 | pEC50 [3]: 6.29 | selectivity ratio [4]: 2120 | pEC50 [5]: 8.16 | CC50 at 120 h [6]: 14.8 µM | selectivity ratio [7]: 29

Cc1cc(C)c(Nc2nc(N)nc(NC3CCN(Cc4ccc(S(N)(=O)=O)cc4)CC3)n2)c(C)c1
Ratio EC50 [1]: 105.7 | pEC50 [2]: < 4.70 | pEC50 [3]: 6.21 | selectivity ratio [4]: 3450 | pEC50 [5]: 8.24 | CC50 at 120 h [6]: 19.9 µM | selectivity ratio [7]: 32

CNc1nc(Nc2c(C)cc(C)cc2C)nc(NC2CCN(Cc3ccncc3)CC2)n1
Ratio EC50 [1]: 76.4 | pEC50 [2]: < 4.59 | pEC50 [3]: 6.26 | selectivity ratio [4]: 3560 | pEC50 [5]: 8.14 | CC50 at 120 h [6]: 25.8 µM | selectivity ratio [7]: 47

Cc1cc(C)c(Nc2nc(N)nc(NC3CCN(Cc4ccncc4)CC3)n2)c(C)c1
Ratio EC50 [1]: 198.8 | pEC50 [2]: < 4.70 | pEC50 [3]: 6.01 | selectivity ratio [4]: 4110 | pEC50 [5]: 8.31 | CC50 at 120 h [6]: 20.1 µM | selectivity ratio [7]: 21

COc1nc(Nc2c(C)cc(C)cc2C)nc(NC2CCN(Cc3ccc(S(C)(=O)=O)cc3)CC2)n1
Ratio EC50 [1]: >=133.3 | pEC50 [2]: < 4.87 | pEC50 [3]: ≤ 5.80 | selectivity ratio [4]: 1130 | pEC50 [5]: 7.92 | CC50 at 120 h [6]: 13.5 µM | selectivity ratio [7]: ≤ 8

COc1nc(Nc2c(C)cc(C)cc2C)nc(NC2CCN(Cc3ccncc3)CC2)n1
Ratio EC50 [1]: 111.1 | pEC50 [2]: < 4.51 | pEC50 [3]: 5.83 | selectivity ratio [4]: 2320 | pEC50 [5]: 7.88 | CC50 at 120 h [6]: 30.9 µM | selectivity ratio [7]: 21

CC(C)Nc1cccnc1N1CCN(C(=O)c2cc3cc(NS(C)(=O)=O)ccc3[nH]2)CC1.CS(=O)(=O)O [DELAVIRDINE MESYLATE]
Ratio EC50 [1]: >1033.6 | pEC50 [3]: < 4.44 | selectivity ratio [4]: > 1030 | pEC50 [5]: 7.46 | CC50 at 120 h [6]: > 36.2 µM | selectivity ratio [7]: ≥ 1

CCOC(=O)c1ccc(CN2CCC(Nc3nc(Nc4c(C)cc(C)cc4C)nc(OC)n3)CC2)cc1
Ratio EC50 [1]: >576.6 | pEC50 [2]: < 5.07 | pEC50 [3]: < 5.07 | selectivity ratio [4]: 577 | pEC50 [5]: 7.83 | CC50 at 120 h [6]: 8.48 µM | selectivity ratio [7]: < 1

Cc1cc(C)c(Nc2nc(N)nc(NC3CCN(Cc4ccc(S(C)(=O)=O)cc4)CC3)n2)c(C)c1
Ratio EC50 [1]: 887.5 | pEC50 [2]: < 5.30 | pEC50 [3]: 5.31 | selectivity ratio [4]: 911 | pEC50 [5]: 8.26 | CC50 at 120 h [6]: 5.06 µM | selectivity ratio [7]: 1

COc1nc(Nc2c(C)cc(C)cc2C)nc(NC2CCN(Cc3ccc(S(N)(=O)=O)cc3)CC2)n1
Ratio EC50 [1]: 88.2 | pEC50 [2]: < 4.71 | pEC50 [3]: 6.03 | selectivity ratio [4]: 1850 | pEC50 [5]: 7.97 | CC50 at 120 h [6]: 19.6 µM | selectivity ratio [7]: 21

CCOC(=O)c1ccc(CN2CCC(Nc3nc(N)nc(Nc4c(C)cc(C)cc4C)n3)CC2)cc1
Ratio EC50 [1]: >511.6 | pEC50 [2]: < 5.23 | pEC50 [3]: < 5.23 | selectivity ratio [4]: 512 | pEC50 [5]: 7.94 | CC50 at 120 h [6]: 5.91 µM | selectivity ratio [7]: < 1

Nc1ccn([C@H]2CC[C@@H](CO)O2)c(=O)n1 [ZALCITABINE]
pEC50 [2]: 5.78 | selectivity ratio [4]: > 68 | pEC50 [5]: 5.86 | CC50 at 120 h [6]: > 94.7 µM

Cc1cn([C@H]2C[C@H](N=[N+]=[N-])[C@@H](CO)O2)c(=O)[nH]c1=O [ZIDOVUDINE]
Ratio EC50 [1]: 1.9 | pEC50 [2]: 8.15 | pEC50 [3]: 8.00 | selectivity ratio [4]: ≥ 8300 | CC50 at 120 h [6]: ≥ 49.8 µM | selectivity ratio [7]: ≥ 4400

CNc1nc(Nc2c(C)cc(C)cc2C)nc(NC2CCN(Cc3ccc(S(C)(=O)=O)cc3)CC2)n1
Ratio EC50 [1]: 549.8 | pEC50 [2]: < 5.02 | pEC50 [3]: 5.48 | selectivity ratio [4]: 1590 | pEC50 [5]: 8.22 | CC50 at 120 h [6]: 9.64 µM | selectivity ratio [7]: 3

Cc1cc(C)c(Nc2nc(N)nc(NC3CCN(Cc4ccc(C#N)cc4)CC3)n2)c(C)c1
Ratio EC50 [1]: >575.8 | pEC50 [2]: < 5.49 | pEC50 [3]: < 5.49 | selectivity ratio [4]: 576 | pEC50 [5]: 8.25 | CC50 at 120 h [6]: 3.26 µM | selectivity ratio [7]: < 1

CCOC(=O)c1ccc(CN2CCC(Nc3nc(NC)nc(Nc4c(C)cc(C)cc4C)n3)CC2)cc1
Ratio EC50 [1]: >297 | pEC50 [2]: < 5.31 | pEC50 [3]: < 5.31 | selectivity ratio [4]: 297 | pEC50 [5]: 7.78 | CC50 at 120 h [6]: 4.95 µM | selectivity ratio [7]: < 1

Cc1cc(C#N)cc(C)c1Oc1nc(Nc2ccc(C#N)cc2)nc(N)c1Br [ETRAVIRINE]
Ratio EC50 [1]: 15.5 | selectivity ratio [7]: 817

COc1nc(Nc2c(C)cc(C)cc2C)nc(NC2CCN(Cc3ccc(C(N)=O)cc3)CC2)n1
Ratio EC50 [1]: 128.3 | pEC50 [2]: < 4.48 | pEC50 [3]: 5.95 | selectivity ratio [4]: 3870 | pEC50 [5]: 8.06 | CC50 at 120 h [6]: 33.4 µM | selectivity ratio [7]: 30

Cc1ccnc2c1NC(=O)c1cccnc1N2C1CC1 [NEVIRAPINE]
Ratio EC50 [1]: >75 | pEC50 [3]: < 4.82 | selectivity ratio [4]: > 75 | CC50 at 120 h [6]: > 15 µM | selectivity ratio [7]: ≥ 1

From ChEMBL document CHEMBL2034927, “Design, synthesis, anti-HIV evaluation and molecular modeling of piperidine-linked amino-triazine derivatives as potent non-nucleoside reverse transcriptase inhibitors” (Bioorg Med Chem, 2012)
